Reference: ChEMBL document CHEMBL3102739, “Synthesis and antiproliferative activity of conformationally restricted 1,2,3-triazole analogues of combretastatins in the sea urchin embryo model and against human cancer cell lines” (Bioorg Med Chem, 2014)

Key:
MDA-MB-468 = experiment: Growth inhibition of human MDA-MB-468 cells after 48 hrs by SRB assay; format: functional; conditions: MDA-MB-468, 48 h
[1] = Growth inhibition of human Hs578T cells after 48 hrs by SRB assay; format: functional; conditions: Hs-578T
BT-549 = experiment: Growth inhibition of human BT549 cells after 48 hrs by SRB assay; format: functional; conditions: BT-549, 48 h
MDA-MB-231 = experiment: Growth inhibition of human MDA-MB-231 cells after 48 hrs by SRB assay; format: functional; conditions: MDA-MB-231, 48 h
DU-145 = experiment: Growth inhibition of human DU145 cells after 48 hrs by SRB assay; format: functional; conditions: DU-145, 48 h
MCF7 = experiment: Growth inhibition of human MCF7 cells after 48 hrs by SRB assay; format: functional; conditions: MCF7, 48 h
[2] = Growth inhibition of human UO31 cells after 48 hrs by SRB assay; format: functional; conditions: UO-31, 48 h
PC-3 = experiment: Growth inhibition of human PC3 cells after 48 hrs by SRB assay; format: functional; conditions: PC-3, 48 h
TK-10 = experiment: Growth inhibition of human TK10 cells after 48 hrs by SRB assay; format: functional; conditions: TK-10, 48 h
[3] = Growth inhibition of human RXF393 cells after 48 hrs by SRB assay; format: functional; conditions: RXF 393, 48 h
SN12C = experiment: Growth inhibition of human SN12C cells after 48 hrs by SRB assay; format: functional
ACHN = experiment: Growth inhibition of human ACHN cells after 48 hrs by SRB assay; format: functional
CAKI-1 = experiment: Growth inhibition of human CAKI-1 cells after 48 hrs by SRB assay; format: functional; conditions: CAKI-1, 48 h
786-0 = experiment: Growth inhibition of human 786-0 cells after 48 hrs by SRB assay; format: functional; conditions: 786-0, 48 h
A498 = experiment: Growth inhibition of human A498 cells after 48 hrs by SRB assay; format: functional; conditions: A498, 48 h
SK-OV-3 = experiment: Growth inhibition of human SKOV3 cells after 48 hrs by SRB assay; format: functional; conditions: SK-OV-3, 48 h
[4] = Growth inhibition of human NCI-ADR-RES cells after 48 hrs by SRB assay; format: functional
OVCAR-8 = experiment: Growth inhibition of human OVCAR8 cells after 48 hrs by SRB assay; format: functional; conditions: OVCAR-8, 48 h
[5] = Growth inhibition of human OVCAR4 cells after 48 hrs by SRB assay; format: functional; conditions: OVCAR-4, 48 h
[6] = Growth inhibition of human OVCAR5 cells after 48 hrs by SRB assay; format: functional; conditions: OVCAR-5, 48 h
OVCAR-3 = experiment: Growth inhibition of human OVCAR3 cells after 48 hrs by SRB assay; format: functional; conditions: OVCAR-3, 48 h
IGROV-1 = experiment: Growth inhibition of human IGROV1 cells after 48 hrs by SRB assay; format: functional; conditions: IGROV-1, 48 h
[7] = Growth inhibition of human UACC257 cells after 48 hrs by SRB assay; format: functional; conditions: UACC-257, 48 h
UACC-62 = experiment: Growth inhibition of human UACC62 cells after 48 hrs by SRB assay; format: functional; conditions: UACC-62, 48 h
SK-MEL-5 = experiment: Growth inhibition of human SK-MEL-5 cells after 48 hrs by SRB assay; format: functional; conditions: SK-MEL-5, 48 h
SK-MEL-28 = experiment: Growth inhibition of human SK-MEL-28 cells after 48 hrs by SRB assay; format: functional; conditions: SK-MEL-28, 48 h
MDA-MB-435 = experiment: Growth inhibition of human MDA-MB-435 cells after 48 hrs by SRB assay; format: functional; conditions: MDA-MB-435, 48 h
M14 = experiment: Growth inhibition of human M14 cells after 48 hrs by SRB assay; format: functional; conditions: M14, 48 h
SNB-75 = experiment: Growth inhibition of human SNB75 cells after 48 hrs by SRB assay; format: functional; conditions: SNB-75, 48 h
[8] = Growth inhibition of human SF539 cells after 48 hrs by SRB assay; format: functional; conditions: SF-539, 48 h
SF-295 = experiment: Growth inhibition of human SF295 cells after 48 hrs by SRB assay; format: functional; conditions: SF-295, 48 h
SF-268 = experiment: Growth inhibition of human SF268 cells after 48 hrs by SRB assay; format: functional; conditions: SF-268, 48 h
SW-620 = experiment: Growth inhibition of human SW620 cells after 48 hrs by SRB assay; format: functional; conditions: SW-620, 48 h
KM12 = experiment: Growth inhibition of human KM12 cells after 48 hrs by SRB assay; format: functional; conditions: KM12, 48 h
HT-29 = experiment: Growth inhibition of human HT-29 cells after 48 hrs by SRB assay; format: functional; conditions: HT-29, 48 h
HCT-15 = experiment: Growth inhibition of human HCT15 cells after 48 hrs by SRB assay; format: functional; conditions: HCT-15, 48 h
[9] = Growth inhibition of human HCC2998 cells after 48 hrs by SRB assay; format: functional; conditions: HCC 2998, 48 h
HCT-116 = experiment: Growth inhibition of human HCT116 cells after 48 hrs by SRB assay; format: functional; conditions: HCT-116, 48 h
COLO 205 = experiment: Growth inhibition of human COLO205 cells after 48 hrs by SRB assay; format: functional; conditions: COLO 205, 48 h
NCI-H522 = experiment: Growth inhibition of human NCI-H522 cells after 48 hrs by SRB assay; format: functional; conditions: NCI-H522, 48 h
NCI-H460 = experiment: Growth inhibition of human NCI-H460 cells after 48 hrs by SRB assay; format: functional; conditions: NCI-H460, 48 h
NCI-H322M = experiment: Growth inhibition of human NCI-H322M cells after 48 hrs by SRB assay; format: functional
NCI-H23 = experiment: Growth inhibition of human NCI-H23 cells after 48 hrs by SRB assay; format: functional; conditions: NCI-H23, 48 h
NCI-H226 = experiment: Growth inhibition of human NCI-H226 cells after 48 hrs by SRB assay; format: functional; conditions: NCI-H226, 48 h
HOP-62 = experiment: Growth inhibition of human HOP62 cells after 48 hrs by SRB assay; format: functional; conditions: HOP-62, 48 h
A549 = experiment: Growth inhibition of human A549 cells after 48 hrs by SRB assay; format: functional; conditions: A549, 48 h
RPMI-8226 = experiment: Growth inhibition of human RPMI8226 cells after 48 hrs by SRB assay; format: functional; conditions: RPMI-8226, 48 h
SR = experiment: Growth inhibition of human SR cells after 48 hrs by SRB assay; format: functional
MOLT-4 = experiment: Growth inhibition of human MOLT4 cells after 48 hrs by SRB assay; format: functional; conditions: MOLT-4, 48 h
K562 = experiment: Growth inhibition of human K562 cells after 48 hrs by SRB assay; format: functional; conditions: K562, 48 h
CCRF-CEM = experiment: Growth inhibition of human CCRF-CEM cells after 48 hrs by SRB assay; format: functional
HL-60(TB) = experiment: Growth inhibition of human HL-60(TB) cells after 48 hrs by SRB assay; format: functional; conditions: HL-60, 48 h
Paracentrotus lividus [10] = experiment: Antimitotic activity against sea urchin embryo free-swimming blastula model assessed as embryo spinning compound treated at 8 to 10 hrs post-fertilization measured after 0.25 to 20 hrs; format: functional, Blastula stage
Paracentrotus lividus [11] = experiment: Antimitotic activity against sea urchin embryo model assessed as cleavage arrest of fertilized egg compound treated at 8 to 20 mins post-fertilization and 45 to 55 mins prior to first mitotic cycle completion measured 2.5 to 5.5 hrs post-fertilization; format: functional
Summary of the method: (§1)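 Fertilized eggs are exposed 8–20 min after fertilization to 2-fold decreasing concentrations. Stocks are 10 mM in DMSO, then diluted 10-fold in 95% EtOH; final DMSO is at most 0.05% and EtOH at most 1%. Embryos are kept as a monolayer, up to 2000 embryos/mL, in filtered seawater at room temperature. The value is the threshold concentration giving cleavage alteration, embryo death before hatching or full mitotic arrest. Duplicates were run.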

Paracentrotus lividus [12] = experiment: Antimitotic activity against sea urchin embryo model assessed as cleavage alteration of fertilized egg compound treated at 8 to 20 mins post-fertilization and 45 to 55 mins prior to first mitotic cycle completion measured 2.5 to 5.5 hrs post-fertilization; format: functional; summary of the method: as §1

What does the source list for `COc1ccc(-c2nn[nH]c2-c2cc(OC)c3c(c2)OCO3)cc1`?
GI50 (MDA-MB-468): 19 nM; GI50 [1]: 22 nM; GI50 (BT-549): 121 nM; GI50 (MDA-MB-231): 45 nM; GI50 (DU-145): 32 nM; GI50 (MCF7): < 10 nM; GI50 [2]: 51 nM; GI50 (PC-3): 35 nM; GI50 (TK-10): 14.7 µM; GI50 [3]: 17 nM; GI50 (SN12C): 61 nM; GI50 (ACHN): 40 nM; GI50 (CAKI-1): 11 nM; GI50 (786-0): 32 nM; GI50 (A498): < 10 nM; GI50 (SK-OV-3): 23 nM; GI50 [4]: < 10 nM; GI50 (OVCAR-8): 40 nM; GI50 [5]: 518 nM; GI50 [6]: 49 nM; GI50 (OVCAR-3): 10 nM; GI50 (IGROV-1): 23 nM; GI50 [7]: 23 µM; GI50 (UACC-62): < 10 nM; GI50 (SK-MEL-5): 29 nM; GI50 (SK-MEL-28): 35 nM; GI50 (MDA-MB-435): < 10 nM; GI50 (M14): 13 nM; GI50 (SNB-75): 16 nM; GI50 [8]: 17 nM; GI50 (SF-295): < 10 nM; GI50 (SF-268): 101 nM; GI50 (SW-620): 14 nM; GI50 (KM12): 23 nM; GI50 (HT-29): 34 nM; GI50 (HCT-15): < 10 nM; GI50 [9]: 44 nM; GI50 (HCT-116): 19 nM; GI50 (COLO 205): 255 nM; GI50 (NCI-H522): < 10 nM; GI50 (NCI-H460): 11 nM; GI50 (NCI-H322M): 57 nM; GI50 (NCI-H23): 33 nM; GI50 (NCI-H226): 294 nM; GI50 (HOP-62): < 10 nM; GI50 (A549): 24 nM; GI50 (RPMI-8226): 33 nM; GI50 (SR): < 10 nM; GI50 (MOLT-4): 63 nM; GI50 (K562): < 10 nM; GI50 (CCRF-CEM): 26 nM; GI50 (HL-60(TB)): 23 nM; EC (Paracentrotus lividus [10]): 0.05 µM; EC (Paracentrotus lividus [11]): 0.002 µM; EC (Paracentrotus lividus [12]): 0.0005 µM
